Experimental data reported in ChEMBL document CHEMBL3792340, “Novel benzylidenephenylpyrrolizinones with pleiotropic activities potentially useful in Alzheimer's disease treatment” (Eur J Med Chem, 2016).

What was measured:
[1] = Antioxidant activity assessed as nitric oxide radical scavenging activity at 40 uM after 3 hrs by Griess assay; format: physicochemical
How it was run: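 Sodium nitroprusside (50 mM stock in phosphate buffer pH 7.4) mixed with test compound and phosphate buffer, incubated 3 h at 37.4 °C. Aliquot diluted with Griess reagent, absorbance read after 20 min at 546 nm. Inhibition = (Acontrol−Atest)/Acontrol×100; triplicate.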

[2] = Permeability of the compound at 100 uM at pH 7.4 after 4 hrs by PAMPA-BBB assay
[3] = target: Amyloid-beta precursor protein (Homo sapiens) (UniProt P05067); assay: Inhibition of Amyloid beta (1 to 42) (unknown origin) self aggregation at 10 uM measured every 5 mins with shake for 15 secs by ThT fluorescence assay relative to control
How it was run: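 Aβ1-42 (85 μL at 250 μg/mL) with thioflavin T (10 μL at 2 mM) and compound (1 μL of 1 mM) in 100 μL kit buffer; control without compound plus blanks. Fluorescence at 37 °C every 5 min, 15 s shaking between reads, Ex/Em 440/484 nm. Inhibition = 100 − (IFi/IFo×100).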

[4] = Cytotoxicity against human KB cells assessed as inhibition of cell proliferation at 10^-5 M after 72 hrs by MTS assay relative control; format: cell-based
How it was run: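 KB nasopharyngeal carcinoma cells in D-MEM with 10% fetal calf serum and antibiotics under 5% CO2; 1000 cells/well, treated 24 h after plating with compounds in DMSO (1% final), exposed 72 h. MTS read at 490 nm; inhibition = (1−OD treated/OD control)×100, triplicate.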

[5] = Antioxidant activity assessed as FeCl2-induced lipoperoxidation at 40 uM incubated for 2 hrs in dark by ferric thiocyanate method
[6] = Antioxidant activity assessed as DPPH radical scavenging activity after 30 mins by microplate reader method; format: physicochemical
How it was run: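 Compounds diluted from DMSO stock into absolute ethanol, incubated with 100 μM DPPH for 30 min at room temperature in the dark; absorbance at 517 nm. Scavenging % = (Acontrol−Asample)/Acontrol×100 versus vehicle control.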

[7] = Metal chelating activity of the compound assessed as formation of copper complex at 50 uM after 10 mins by UV-visible spectroscopy; format: physicochemical
How it was run: (§1)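 Compound in methanol (from 50 mM DMSO stock) at 50 μM mixed with equimolar CuCl2 or FeCl2, 10 min at room temperature; spectra scanned 230–600 nm at 298 K. Difference spectra obtained by subtracting the metal-alone spectrum from the mixture spectrum.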

[8] = Metal chelating activity of the compound assessed as formation of iron complex at 50 uM after 10 mins by UV-visible spectroscopy; format: physicochemical; how it was run: as §1
[9] = Half life in 10 mM phosphate buffer at 20 uM at pH 7.4 at 25 degC by UHPLC analysis; format: physicochemical
How it was run: (§2)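 20 μM compound (from 10 mM DMSO stock) in 10 mM phosphate buffer pH 7.4, ionic strength 150 mM with KCl, at 25 °C, n=3. Sampled at 6 times over 0 to 5 or 8 h by UHPLC-PDA on a C18 column with water/acetonitrile gradient (0.01% formic acid). Half-life from exponential regression of disappearance versus time.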

[10] = Binding affinity to Cu2+ assessed as dissociation constant after 10 to 60 mins by UV-visible spectra analysis
How it was run: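 In methanol–10 mM Tris pH 7.4 (8:2 v/v), compound 0–200 μM incubated with or without CuCl2 50 μM; scans 230–600 nm after 10 and 60 min. Absorbance difference at each compound's specific wavelength gave complex and free-ligand concentrations using the saturation maximum and stoichiometry from Job plots (total 100 μM, varying mole fraction).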

[11] = Binding affinity to Cu2+ assessed as association constant after 10 to 60 mins by UV-visible spectra analysis
How it was run: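 Ligand titration in methanol–10 mM Tris pH 7.4 (8:2, v/v): compound 0 to 200 μM incubated with or without CuCl2 (50 μM), room temperature. Scanned 230–600 nm at 10 and 60 min. Difference spectra (mixture minus compound) read at each compound's specific wavelength give bound complex and free ligand, using stoichiometry from Job plots at 100 μM total.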

[12] = Chemical stability in 10 mM phosphate buffer at 20 uM at pH 7.4 at 25 degC after 5 hrs by UHPLC analysis; format: physicochemical; conditions: pH 7.4, 5 h; how it was run: as §2

Chain of Amyloid-beta precursor protein (Homo sapiens) (P05067 whole entry): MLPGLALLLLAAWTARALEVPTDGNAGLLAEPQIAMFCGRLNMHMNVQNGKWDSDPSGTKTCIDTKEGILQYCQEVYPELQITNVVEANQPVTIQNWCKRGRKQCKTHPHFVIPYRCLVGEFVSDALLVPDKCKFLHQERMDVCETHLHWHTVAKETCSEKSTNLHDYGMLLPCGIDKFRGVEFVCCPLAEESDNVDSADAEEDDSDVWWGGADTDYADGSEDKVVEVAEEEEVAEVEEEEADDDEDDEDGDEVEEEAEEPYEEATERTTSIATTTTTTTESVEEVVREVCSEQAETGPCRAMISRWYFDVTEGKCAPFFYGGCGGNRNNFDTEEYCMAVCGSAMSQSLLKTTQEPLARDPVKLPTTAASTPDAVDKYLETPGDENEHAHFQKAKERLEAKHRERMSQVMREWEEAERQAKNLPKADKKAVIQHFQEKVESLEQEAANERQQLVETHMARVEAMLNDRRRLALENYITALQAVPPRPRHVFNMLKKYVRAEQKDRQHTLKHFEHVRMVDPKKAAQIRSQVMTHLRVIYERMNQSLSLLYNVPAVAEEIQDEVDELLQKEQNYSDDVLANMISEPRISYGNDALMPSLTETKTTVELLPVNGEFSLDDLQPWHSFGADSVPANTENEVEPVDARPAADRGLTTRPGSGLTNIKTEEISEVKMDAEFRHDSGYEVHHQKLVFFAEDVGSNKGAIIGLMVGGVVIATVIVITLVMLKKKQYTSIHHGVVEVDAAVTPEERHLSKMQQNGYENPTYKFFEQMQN

Activity [1] | inhibition [3] | peroxidation % [5] | EC50 [6] | Activity [7] | Activity [8] | half-life at 20 µM [9] | Kd [10] | logKa [11] | Stability [12] | SMILES | log Pe [2] | inhibition at 72 h, 10 µM [4]
 |  |  |  |  |  |  |  |  |  | Cn1c(=O)c2[nH]cnc2n(C)c1=O.O [THEOPHYLLINE] | < -6 | 
34.4% | 1.4% | 55.1% |  |  |  |  |  |  |  | O=C1/C(=C/c2ccccc2)C(c2ccccc2)n2cccc21 (centres undefined) |  | 41%
47.1% | 27% | 47% | 9.6 µM | Active | Active | 6.4 h | 19.9 µM | 4.7 |  | O=C1/C(=C/c2ccc(O)c(O)c2)C(c2ccc(O)c(O)c2)n2cccc21 (centres undefined) |  | 0%
53.7% | 8.4% | 71% | > 250 µM | Active | Active |  |  |  |  | COc1ccc(/C=C2/C(=O)c3cccn3C2c2ccc(OC)c(O)c2)cc1O (centres undefined) |  | 24%
57.5% | 24.9% | 51.3% | 12.8 µM | Active | Active | 11.9 h | 70.5 µM | 4.15 |  | COc1ccc(C2/C(=C\c3ccc(O)c(O)c3)C(=O)c3cccn32)cc1O (centres undefined) |  | 0%
57.7% | 15.9% | 58.2% | > 250 µM | Not Active | Not Active |  |  |  |  | COc1ccc(/C=C2/C(=O)c3cccn3C2c2ccc(O)c(OC)c2)cc1O (centres undefined) |  | 0%
35.3% | 30.1% | 70.4% | 246 µM | Not Active | Not Active |  |  |  |  | COc1cc(C2/C(=C\c3cc(OC)c(O)c(OC)c3)C(=O)c3cccn32)ccc1O (centres undefined) |  | 0%
51.7% | 14.5% | 67.4% | > 250 µM | Not Active |  |  |  |  |  | COc1cc(/C=C2/C(=O)c3cccn3C2c2ccccc2)ccc1O (centres undefined) |  | 24%
32.6% | 23.6% | 67.1% | > 250 µM | Not Active | Not Active |  |  |  |  | COc1cc(C2/C(=C\c3cc(OC)c(OC)c(OC)c3)C(=O)c3cccn32)ccc1O (centres undefined) |  | 
30.7% | 4.2% | 92.8% | > 250 µM |  |  |  |  |  |  | COc1cc(C2/C(=C\c3ccc(OCc4ccccc4)c(OCc4ccccc4)c3)C(=O)c3cccn32)ccc1OCc1ccccc1 (centres undefined) |  | 0%
60.4% |  |  | 19.2 µM | Active | Active |  |  |  |  | COc1cc(/C=C/C(=O)CC(=O)/C=C/c2ccc(O)c(OC)c2)ccc1O [CURCUMIN] |  | 83%
 |  |  | 18.2 µM |  |  |  |  |  |  | Cc1c(C)c2c(c(C)c1O)CCC(C)(C(=O)O)O2 (centres undefined) [TROLOX] |  | 
57% | 10.4% | 48.5% | 101 µM | Active | Active |  |  |  |  | COc1cc(/C=C2/C(=O)c3cccn3C2c2ccc(O)c(OC)c2)ccc1O (centres undefined) |  | 0%
65.6% | 28.7% | 57% | 12.6 µM | Active | Active |  | 2.2 µM | 5.65 | Stable | O=C1/C(=C/c2ccc(O)c(O)c2)C(c2ccccc2)n2cccc21 (centres undefined) |  | 0%
40.3% | 6% | 67.5% | > 250 µM | Not Active | Not Active |  |  |  |  | COc1ccc(/C=C2/C(=O)c3cccn3C2c2ccc(O)c(OC)c2)c(OC)c1 (centres undefined) |  | 38%
55.1% | 12.8% | 56.4% | 99.5 µM | Active | Active |  |  |  |  | COc1ccc(C2/C(=C\c3ccc(O)c(OC)c3)C(=O)c3cccn32)cc1O (centres undefined) |  | 29%
46.4% |  | 47% | 43.2 µM |  |  |  |  |  |  | COc1cc(/C=C/C(=O)O)ccc1O [FERULATE] |  | 
58% | 26.1% | 50.6% | 12 µM | Active | Active | 6.8 h | 22.1 µM | 4.65 |  | COc1cc(C2/C(=C\c3ccc(O)c(O)c3)C(=O)c3cccn32)ccc1O (centres undefined) |  | 0%

SMILES | Activity [1] | inhibition [3] | peroxidation % [5] | EC50 [6] | Activity [7] | Activity [8] | half-life at 20 µM [9] | Kd [10] | logKa [11] | Stability [12] | log Pe [2] | inhibition at 72 h, 10 µM [4]
O=c1c(O)c(-c2ccc(O)c(O)c2)oc2cc(O)cc(O)c12 [QUERCETIN] | 70.7% |  |  |  |  |  |  |  |  |  |  | 
